Experimental findings from ChEMBL document CHEMBL5137045, “Discovery of 2-(furan-2-ylmethylene)hydrazine-1-carbothioamide derivatives as novel inhibitors of SARS-CoV-2 main protease” (Eur J Med Chem, 2022) are described below.

A value given as a limit tells only on which side of the number the result lay.

The assay addresses Replicase polyprotein 1ab (Severe acute respiratory syndrome coronavirus 2) (UniProt P0DTD1). Briefly: Inhibition of SARS CoV-2 main protease at 50 uM using DABCYL-KTSAVLQSGFRKM-E(EDANS)-NH2 as substrate preincubated for 30 mins followed by substrate addition and measured after 20 mins relative to control. Particulars: time 50.0 min. Summed up:
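FRET protease assay in 40 mM PBS, 100 mM NaCl, 1 mM EDTA, 0.1% Triton, pH 7.3. M^pro (0.5 μM) was preincubated with inhibitor 30 min at room temperature, then 20 μM substrate was added. Cleavage fluorescence (ex 360/em 460 nm) was read for 20 min. This covers preliminary screening and IC50; IC50 from Hill1 fit.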
The molecule `Cc1c(NC(=S)NC(=O)c2ccc(F)cc2)c(=O)n(-c2ccccc2)n1C` displayed an inhibition of less than 20%.
The value for `Cc1ccc([N+](=O)[O-])cc1-c1ccc(/C=N/NC(=O)Cn2c3ccccc3c(=O)c3ccccc32)o1` was 22.5%; that for `Nc1nonc1-c1nc2ccccc2n1CC(=O)N/N=C/c1ccc(-c2ccc([N+](=O)[O-])cc2)o1` was 30.1%.
Turning to `N=C1S/C(=C/c2ccc(-c3cccc(C(=O)O)c3)o2)C(=O)N1c1nonc1N`, the inhibition stood at 30.3%.
On to `C=C(C)CNC(=S)Nc1c(C)n(C)n(-c2ccccc2)c1=O`, for which the inhibition was less than 20%.
The value for `O=C(N/N=C/c1ccc(-c2ccc([N+](=O)[O-])cc2)o1)c1cc2ccccc2cc1O` was less than 20%; that for `CCOC(=O)c1ccc(NC(=S)Nc2c(C)n(C)n(-c3ccccc3)c2=O)cc1` was less than 20%.
In turn, `COc1ccc(/N=C2/S/C(=C\c3ccc(-c4ccc(Cl)c(C(=O)O)c4)o3)C(=O)N2C)cc1` had an inhibition of 27.1%.
Molecule `CCOC(=O)c1ccc(-c2ccc(/C=N/NC(=O)Cn3c4ccccc4c(=O)c4ccccc43)o2)cc1` returned an inhibition of less than 20%.
The molecule `O=C(Cn1c2ccccc2c(=O)c2ccccc21)N/N=C/c1ccc(-c2cccc([N+](=O)[O-])c2)o1` showed an inhibition of 26.8%.
The value for `C=CCNC(=S)N/N=C/c1ccc(-c2ccc([N+](=O)[O-])cc2)o1` was 51.4%; that for `O=C(Cn1c2ccccc2c(=O)c2ccccc21)N/N=C/c1ccc(-c2cc([N+](=O)[O-])ccc2Cl)o1` was less than 20%; that for `Cc1cc(-c2ccc(/C=N/NC(=O)C(NC(=O)Cc3ccco3)C(C)C)o2)cc([N+](=O)[O-])c1C` (stereo not drawn) was 62.8%.
`Cc1c(/N=C/c2ccc(-c3cccc([N+](=O)[O-])c3)o2)c(=O)n(-c2ccccc2)n1C` came in with an inhibition of less than 20%.
Turning to `NC(=S)N/N=C/c1ccc(-c2ccc(Cl)c(Cl)c2)o1`, the inhibition was 49.8%.
`COc1cc([N+](=O)[O-])ccc1-c1ccc(/C=N/NC(=O)Cn2c3ccccc3c(=O)c3ccccc32)o1` came in with an inhibition of 26%.
Consider `Cc1c(NC(=S)NC(=O)c2cccc(Br)c2)c(=O)n(-c2ccccc2)n1C`, for which the inhibition is less than 20%.
`Cc1c(NC(=S)NC(=O)c2ccncc2)c(=O)n(-c2ccccc2)n1C` registered an inhibition of less than 20%.
`O=C(O)c1ccc(-c2ccc(/C=N/NC(=S)Nc3ccc(Cl)cc3)o2)cc1` yielded an inhibition of 27.5%.
Under `CNC(=S)N/N=C/c1ccc(-c2ccc(C(=O)O)cc2)o1` stands 39.5%; under `Cc1c(-c2ccc(/C=N/NC(=O)Cn3c(-c4nonc4N)nc4ccccc43)o2)ccc([N+](=O)[O-])c1C`, less than 20%; under `O=[N+]([O-])c1ccc(-c2ccc(/C=N/c3cccc(-c4nc5ccccc5o4)c3)o2)cc1`, 21.3%.
Take `O=C(N/N=C/c1ccc(-c2cccc(C(=O)O)c2)o1)Nc1ccc(Cl)cc1`: the inhibition was found to be 44.6%.
As to `Cc1c(NC(=S)NC(=O)c2cncc(Br)c2)c(=O)n(-c2ccccc2)n1C`, the inhibition was less than 20%.
`NC(=O)N/N=C/c1ccc(-c2ccc([N+](=O)[O-])cc2)o1` registered an inhibition of less than 20%.
Molecule `Cc1c(NC(=S)NCc2ccco2)c(=O)n(-c2ccccc2)n1C` gave an inhibition of less than 20%.
`O=C(Cn1c2ccccc2c(=O)c2ccccc21)N/N=C/c1ccc(-c2ccc([N+](=O)[O-])cc2Cl)o1` displayed an inhibition of 24.1%.
The value for `O=C(O)c1cc(-c2ccc(/C=N/Nc3nc(Nc4ccccc4)nc(Nc4ccccc4)n3)o2)ccc1O` was 34.6%; that for `Cc1c(NC(=S)NCCCN(C)C)c(=O)n(-c2ccccc2)n1C` was less than 20%; that for `O=C(O)c1cc(N/N=C/c2ccc(-c3ccc(Cl)c(C(=O)O)c3)o2)ccc1Cl` was 28.2%.
Molecule `Cc1c(NC(=S)N/N=C/c2ccc(-c3ccc(Br)cc3)o2)c(=O)n(-c2ccccc2)n1C` yielded an inhibition of 27.7%.
In the case of `O=C(NCCCn1ccnc1)/C(=C\c1ccc(-c2cccc([N+](=O)[O-])c2)o1)NC(=O)c1ccccc1`, the inhibition is 28.8%.
Under `CCOC(=O)N/N=C/c1ccc(-c2cccc(C(=O)O)c2)o1` stands 29.4%.
